Values joined by “and” are separate entries in the source; they are usually repeats but may differ in a detail not shown here. Equal values may be shown once.
Tested on: HEK-293T
Assay: Multiplex assay against HEK293T;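 for Population Tubulin-Different-Phenotype (%): share of the cells with healthy nuclei that show this phenotype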
Format: toxicity, cell-based
Conditions: human
In short: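 On a CQ1 microscope at 37°C and 5% CO2, live cells were imaged after compound addition. They had been stained at seeding with Hoechst33342, BioTracker Green Microtubule Cytoskeleton Dye, MitoTracker Red and Annexin V Alexa Fluor 680. CellPathfinder machine-learning gating assigned cells to Hoechst high-intensity objects or normal cells, normal cells to healthy, pyknosed or fragmented nuclei, and pyknosed cells to mitotic or apoptotic. Tubulin, mitochondrial-mass and membrane-permeability phenotypes are per cents of healthy-nucleus cells.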

[1] = 12 h, 10 µM, compound concentration 10 uM, replicate 1
[2] = 12 h, 10 µM, compound concentration 10 uM, replicate 2
[3] = 24 h, 10 µM, compound concentration 10 uM, replicate 1
[4] = 24 h, 10 µM, compound concentration 10 uM, replicate 2
[5] = 12 h, 1 µM, compound concentration 1 uM, replicate 1
[6] = 12 h, 1 µM, compound concentration 1 uM, replicate 2
[7] = 24 h, 1 µM, compound concentration 1 uM, replicate 1
[8] = 24 h, 1 µM, compound concentration 1 uM, replicate 2

Compound: CCN(CC)S(=O)(=O)Nc1cccc(-c2ccc3c(NC(=O)C4CC4)n[nH]c3c2)c1
- Population Apoptotic (%) [1]: 14% and 17%
- Population Fragmented Nuclei (%) [1]: 23% and 22%
- Population Healthy Nuclei (%) [1]: 31% and 60%
- Population Hoechst High Intensity Objects (%) [1]: 17% and 14%
- Population Membrane Permeable-Phenotype (%) [1]: 7% and 4%
- Population Mitochondria Different-Phenotype (%) [1]: 5% and 3%
- Population Mitotic Cells (%) [1]: 85% and 82%
- Population Normal (%) [1]: 82% and 85%
- Population Pyknosed Nuclei (%) [1]: 45% and 17%
- Population Tubulin-Different-Phenotype (%) [1]: 6% and 1%
- Total Cell Count [1]: 531 and 471
- Population Apoptotic (%) [2]: 13% and 5%
- Population Healthy Nuclei (%) [2]: 76% and 84%
- Population Hoechst High Intensity Objects (%) [2]: 4% and 2%
- Population Membrane Permeable-Phenotype (%) [2]: 1% and 0%
- Population Mitotic Cells (%) [2]: 86% and 94%
- Population Normal (%) [2]: 95% and 97%
- Population Tubulin-Different-Phenotype (%) [2]: 10% and 4%
- Total Cell Count [2]: 940 and 1848
- Population Apoptotic (%) [3]: 19% and 16%
- Population Fragmented Nuclei (%) [3]: 22% and 21%
- Population Healthy Nuclei (%) [3]: 34% and 70%
- Population Hoechst High Intensity Objects (%) [3]: 14% and 9%
- Population Membrane Permeable-Phenotype (%) [3]: 7% and 8%
- Population Mitotic Cells (%) [3]: 80% and 83%
- Population Normal (%) [3]: 85% and 90%
- Total Cell Count [3]: 487 and 501
- Population Apoptotic (%) [4]: 4% and 8%
- Population Healthy Nuclei (%) [4]: 67% and 71%
- Population Hoechst High Intensity Objects (%) [4]: 4% and 6%
- Population Membrane Permeable-Phenotype (%) [4]: 2% and 1%
- Population Mitochondria Different-Phenotype (%) [4]: 22%
- Population Mitotic Cells (%) [4]: 95% and 91%
- Population Normal (%) [4]: 95% and 93%

Compound: COc1cccc2cc(-c3nc([C@H]4CC[C@H](C(=O)O)CC4)n4ncnc(N)c34)[nH]c12 [OSI-027]
- Population Apoptotic (%) [5]: 25%
- Population Fragmented Nuclei (%) [5]: 14%
- Population Healthy Nuclei (%) [5]: 55%
- Population Hoechst High Intensity Objects (%) [5]: 16%
- Population Membrane Permeable-Phenotype (%) [5]: 3%
- Population Mitochondria Different-Phenotype (%) [5]: 10%
- Population Mitotic Cells (%) [5]: 74%
- Population Normal (%) [5]: 83%
- Population Pyknosed Nuclei (%) [5]: 29%
- Population Tubulin-Different-Phenotype (%) [5]: 5%
- Total Cell Count [5]: 587
- Population Apoptotic (%) [6]: 9%
- Population Fragmented Nuclei (%) [6]: 6%
- Population Healthy Nuclei (%) [6]: 85%
- Population Hoechst High Intensity Objects (%) [6]: 6%
- Population Membrane Permeable-Phenotype (%) [6]: 2%
- Population Mitochondria Different-Phenotype (%) [6]: 13%
- Population Mitotic Cells (%) [6]: 90%
- Population Normal (%) [6]: 93%
- Population Pyknosed Nuclei (%) [6]: 7%
- Population Tubulin-Different-Phenotype (%) [6]: 10%
- Total Cell Count [6]: 997
- Population Apoptotic (%) [1]: 23%
- Population Fragmented Nuclei (%) [1]: 32%
- Population Healthy Nuclei (%) [1]: 40%
- Population Hoechst High Intensity Objects (%) [1]: 22%
- Population Membrane Permeable-Phenotype (%) [1]: 8%
- Population Mitochondria Different-Phenotype (%) [1]: 2%
- Population Mitotic Cells (%) [1]: 76%
- Population Normal (%) [1]: 77%
- Population Pyknosed Nuclei (%) [1]: 27%
- Population Tubulin-Different-Phenotype (%) [1]: 2%
- Total Cell Count [1]: 379
- Population Apoptotic (%) [2]: 10%
- Population Fragmented Nuclei (%) [2]: 9%
- Population Healthy Nuclei (%) [2]: 85%
- Population Hoechst High Intensity Objects (%) [2]: 5%
- Population Membrane Permeable-Phenotype (%) [2]: 0%
- Population Mitochondria Different-Phenotype (%) [2]: 8%
- Population Mitotic Cells (%) [2]: 89%
- Population Normal (%) [2]: 94%
- Population Pyknosed Nuclei (%) [2]: 5%
- Population Tubulin-Different-Phenotype (%) [2]: 5%
- Total Cell Count [2]: 1068
- Population Apoptotic (%) [7]: 22%
- Population Fragmented Nuclei (%) [7]: 15%
- Population Healthy Nuclei (%) [7]: 60%
- Population Hoechst High Intensity Objects (%) [7]: 19%
- Population Membrane Permeable-Phenotype (%) [7]: 15%
- Population Mitochondria Different-Phenotype (%) [7]: 8%
- Population Mitotic Cells (%) [7]: 77%
- Population Normal (%) [7]: 80%
- Population Pyknosed Nuclei (%) [7]: 24%
- Population Tubulin-Different-Phenotype (%) [7]: 20%
- Total Cell Count [7]: 478
- Population Apoptotic (%) [8]: 4%
- Population Fragmented Nuclei (%) [8]: 7%
- Population Healthy Nuclei (%) [8]: 83%
- Population Hoechst High Intensity Objects (%) [8]: 8%
- Population Membrane Permeable-Phenotype (%) [8]: 6%
- Population Mitochondria Different-Phenotype (%) [8]: 13%
- Population Mitotic Cells (%) [8]: 95%
- Population Normal (%) [8]: 91%
- Population Pyknosed Nuclei (%) [8]: 8%
- Population Tubulin-Different-Phenotype (%) [8]: 37%
- Total Cell Count [8]: 849
- Population Apoptotic (%) [3]: 12%
- Population Fragmented Nuclei (%) [3]: 29%
- Population Healthy Nuclei (%) [3]: 53%
- Population Hoechst High Intensity Objects (%) [3]: 14%
- Population Membrane Permeable-Phenotype (%) [3]: 10%
- Population Mitochondria Different-Phenotype (%) [3]: 3%
- Population Mitotic Cells (%) [3]: 87%
- Population Normal (%) [3]: 85%
- Population Pyknosed Nuclei (%) [3]: 17%
- Population Tubulin-Different-Phenotype (%) [3]: 6%
- Total Cell Count [3]: 371
- Population Apoptotic (%) [4]: 0%
- Population Fragmented Nuclei (%) [4]: 18%
- Population Healthy Nuclei (%) [4]: 78%
- Population Hoechst High Intensity Objects (%) [4]: 5%
- Population Membrane Permeable-Phenotype (%) [4]: 5%
- Population Mitotic Cells (%) [4]: 100%
- Population Normal (%) [4]: 94%
- Population Pyknosed Nuclei (%) [4]: 2%
- Population Tubulin-Different-Phenotype (%) [4]: 10%
- Total Cell Count [4]: 1604

Compound: CCn1cc(-c2ccnc3[nH]c(-c4cccc(CN(C)C)c4)cc23)c(-c2ccc(NC(=O)N(C)C)cc2)n1 [GSK-1070916]
- Population Apoptotic (%) [5]: 17%
- Population Fragmented Nuclei (%) [5]: 16%
- Population Healthy Nuclei (%) [5]: 64%
- Population Hoechst High Intensity Objects (%) [5]: 11%
- Population Membrane Permeable-Phenotype (%) [5]: 16%
- Population Mitochondria Different-Phenotype (%) [5]: 9%
- Population Mitotic Cells (%) [5]: 82%
- Population Normal (%) [5]: 88%
- Population Pyknosed Nuclei (%) [5]: 18%
- Population Tubulin-Different-Phenotype (%) [5]: 18%
- Total Cell Count [5]: 676
- Population Apoptotic (%) [6]: 8%
- Population Fragmented Nuclei (%) [6]: 6%
- Population Healthy Nuclei (%) [6]: 84%
- Population Hoechst High Intensity Objects (%) [6]: 2%
- Population Membrane Permeable-Phenotype (%) [6]: 9%
- Population Mitochondria Different-Phenotype (%) [6]: 13%
- Population Mitotic Cells (%) [6]: 91%
- Population Normal (%) [6]: 97%
- Population Pyknosed Nuclei (%) [6]: 8%
- Population Tubulin-Different-Phenotype (%) [6]: 36%
- Total Cell Count [6]: 1405
- Population Apoptotic (%) [1]: 28%
- Population Fragmented Nuclei (%) [1]: 14%
- Population Healthy Nuclei (%) [1]: 49%
- Population Hoechst High Intensity Objects (%) [1]: 24%
- Population Membrane Permeable-Phenotype (%) [1]: 16%
- Population Mitochondria Different-Phenotype (%) [1]: 32%
- Population Mitotic Cells (%) [1]: 71%
- Population Normal (%) [1]: 75%
- Population Pyknosed Nuclei (%) [1]: 35%
- Population Tubulin-Different-Phenotype (%) [1]: 91%
- Total Cell Count [1]: 688
- Population Apoptotic (%) [2]: 8%
- Population Fragmented Nuclei (%) [2]: 1%
- Population Healthy Nuclei (%) [2]: 81%
- Population Hoechst High Intensity Objects (%) [2]: 10%
- Population Membrane Permeable-Phenotype (%) [2]: 14%
- Population Mitochondria Different-Phenotype (%) [2]: 37%
- Population Mitotic Cells (%) [2]: 91%
- Population Normal (%) [2]: 89%
- Population Pyknosed Nuclei (%) [2]: 17%
- Population Tubulin-Different-Phenotype (%) [2]: 99%
- Total Cell Count [2]: 1174
- Population Apoptotic (%) [7]: 15%
- Population Fragmented Nuclei (%) [7]: 13%
- Population Healthy Nuclei (%) [7]: 73%
- Population Hoechst High Intensity Objects (%) [7]: 8%
- Population Membrane Permeable-Phenotype (%) [7]: 18%
- Population Mitochondria Different-Phenotype (%) [7]: 6%
- Population Mitotic Cells (%) [7]: 84%
- Population Normal (%) [7]: 91%
- Population Pyknosed Nuclei (%) [7]: 12%
- Population Tubulin-Different-Phenotype (%) [7]: 37%
- Total Cell Count [7]: 672
- Population Apoptotic (%) [8]: 3%
- Population Fragmented Nuclei (%) [8]: 9%
- Population Healthy Nuclei (%) [8]: 85%
- Population Hoechst High Intensity Objects (%) [8]: 5%
- Population Membrane Permeable-Phenotype (%) [8]: 12%
- Population Mitochondria Different-Phenotype (%) [8]: 3%
- Population Mitotic Cells (%) [8]: 96%
- Population Normal (%) [8]: 94%
- Population Pyknosed Nuclei (%) [8]: 5%
- Population Tubulin-Different-Phenotype (%) [8]: 43%
- Total Cell Count [8]: 1602
- Population Apoptotic (%) [3]: 31%
- Population Fragmented Nuclei (%) [3]: 17%
- Population Healthy Nuclei (%) [3]: 57%
- Population Hoechst High Intensity Objects (%) [3]: 33%
- Population Membrane Permeable-Phenotype (%) [3]: 9%
- Population Mitochondria Different-Phenotype (%) [3]: 42%
- Population Mitotic Cells (%) [3]: 68%
- Population Normal (%) [3]: 66%
- Population Pyknosed Nuclei (%) [3]: 24%
- Population Tubulin-Different-Phenotype (%) [3]: 89%
- Total Cell Count [3]: 562
- Population Apoptotic (%) [4]: 10%
- Population Fragmented Nuclei (%) [4]: 3%
- Population Healthy Nuclei (%) [4]: 84%
- Population Hoechst High Intensity Objects (%) [4]: 17%
- Population Membrane Permeable-Phenotype (%) [4]: 18%
- Population Mitochondria Different-Phenotype (%) [4]: 39%
- Population Mitotic Cells (%) [4]: 89%
- Population Normal (%) [4]: 82%
- Population Pyknosed Nuclei (%) [4]: 11%
- Population Tubulin-Different-Phenotype (%) [4]: 98%
- Total Cell Count [4]: 1112

From ChEMBL document CHEMBL4689842, “EUbOPEN Chemogenomics Library wave 1” (2021)
